Residue numbers refer to the chain shown, from its start. Several values for one entry are separate records, joined by “and”; a condition that tells them apart may be missing. Identical values can stand only once. Activity calls are given as the source filed them. No cut-off for these calls is given here.
Key:
[1] = molecular target: T1, Vitamin D3 receptor (Homo sapiens) (UniProt P11473); experiment: Agonist activity at human full length VDR W282R mutant expressed in COS7 cells after 24 rs by luciferase reporter gene assay; format: cell-based; settings: COS-7
T1 sequence (whole entry): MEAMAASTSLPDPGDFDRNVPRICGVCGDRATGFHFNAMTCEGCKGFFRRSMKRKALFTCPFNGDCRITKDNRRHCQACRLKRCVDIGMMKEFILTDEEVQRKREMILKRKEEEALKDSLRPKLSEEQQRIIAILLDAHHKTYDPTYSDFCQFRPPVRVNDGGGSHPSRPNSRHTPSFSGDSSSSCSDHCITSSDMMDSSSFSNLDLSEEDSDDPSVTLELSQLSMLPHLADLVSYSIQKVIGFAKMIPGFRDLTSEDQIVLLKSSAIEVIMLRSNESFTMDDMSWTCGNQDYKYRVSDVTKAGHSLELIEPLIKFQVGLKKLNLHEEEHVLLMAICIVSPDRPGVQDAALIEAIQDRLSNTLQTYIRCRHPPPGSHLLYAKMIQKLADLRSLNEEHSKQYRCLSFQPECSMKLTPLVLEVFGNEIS
Outline: (§1)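 COS-7 cells grown in DMEM with 5% FCS, seeded at 2 × 10^4 per well. After 24 h, lipofected with mutant full-length hVDR expression plasmid, SPPx3-TK-Luc reporter (three mouse osteopontin VDRE copies) and sea pansy luciferase internal control. Medium changed after 4 h to 5% charcoal-treated FCS. Next day, ligand or ethanol vehicle added for 24 h. Lysate firefly luciferase normalized to the internal control. Triplicate.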

[2] = test system: T2, Vitamin D3 receptor (Homo sapiens), P11473 [R274L]; experiment: Agonist activity at human full length VDR R274L mutant expressed in COS7 cells after 24 rs by luciferase reporter gene assay; format: cell-based; settings: COS-7; outline: as §1
T2 sequence (whole entry): T1 sequence (whole entry) with R274L

[3] = test system: T3, Vitamin D3 receptor (Rattus norvegicus), P13053 [R270L]; settings: 5 mM
T3 sequence (whole entry): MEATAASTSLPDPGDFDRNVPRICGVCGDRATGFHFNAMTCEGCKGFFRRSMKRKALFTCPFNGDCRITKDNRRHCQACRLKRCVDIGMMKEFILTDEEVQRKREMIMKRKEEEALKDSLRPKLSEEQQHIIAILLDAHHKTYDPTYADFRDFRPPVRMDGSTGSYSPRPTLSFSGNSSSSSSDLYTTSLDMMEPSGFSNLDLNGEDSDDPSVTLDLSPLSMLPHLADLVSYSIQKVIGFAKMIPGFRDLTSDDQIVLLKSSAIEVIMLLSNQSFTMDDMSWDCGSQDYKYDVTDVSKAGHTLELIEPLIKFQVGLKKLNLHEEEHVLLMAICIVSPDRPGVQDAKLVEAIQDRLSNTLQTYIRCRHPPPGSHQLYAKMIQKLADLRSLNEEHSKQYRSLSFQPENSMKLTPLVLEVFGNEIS

[4] = test system: T4, Vitamin D3 receptor (Rattus norvegicus), P13053 [W282R]; settings: 5 mM
T4 sequence (whole entry): T3 sequence (whole entry) with L270R, W282R

[5] = molecular target: T5, Vitamin D3 receptor (Rattus norvegicus) (UniProt P13053); settings: 5 mM
T5 sequence (whole entry): T3 sequence (whole entry) with L270R

[6] = test system: T2, Vitamin D3 receptor (Homo sapiens), P11473 [R274L]; experiment: Transactivation of human full length VDR R274L mutant expressed in COS7 cells after 24 rs by luciferase reporter gene assay relative to 1,25(OH)2D3; format: cell-based; settings: COS-7; outline: as §1

Structure (SMILES) | Activity [1] | Activity [2] | also measured
CCCC[C@@H]1CC[C@]2(C)[C@@H]([C@H](C)CCCC(C)(C)O)CC[C@H]2/C1=C/C=C1C[C@@H](O)C[C@H](O)C1 | inactive |  | 
C[C@H](CCCC(C)(C)O)[C@H]1CC[C@H]2/C(=C/C=C3C[C@@H](O)C(=CCO)[C@H](O)C3)[C@H](CCCO)CC[C@]12C | inactive |  | 
C[C@H](CCCC(C)(C)O)[C@H]1CC[C@H]2/C(=C/C=C3/C[C@@H](O)C[C@H](OCCO)C3)CCC[C@]12C |  | Active | 
C[C@H](CCCC(C)(C)O)[C@H]1CC[C@H]2/C(=C/C=C3/C[C@@H](O)[C@@](C)(O)[C@H](OCCO)C3)CCC[C@]12C |  | inactive | 
C[C@H](CCCC(C)(C)O)[C@H]1CC[C@H]2/C(=C/C=C3/C[C@@H](O)C[C@H](OCCCCO)C3)CCC[C@]12C |  | Active | 
C=CC[C@@H]1CC[C@]2(C)[C@@H]([C@H](C)CCCC(C)(C)O)CC[C@H]2/C1=C/C=C1C[C@@H](O)C(=CCO)[C@H](O)C1 | inactive |  | 
C=C1/C(=C\C=C2/CCC[C@]3(C)[C@@H]([C@H](C)CCCC(C)(C)O)CC[C@@H]23)C[C@@H](O)C[C@@H]1O |  |  | ΔTm [3]: 2.5 °C; ΔTm [4]: 0.1 °C; ΔTm [5]: 8.4 °C
CCC(O)(CC)CS[C@@H](C)C1=CC[C@H]2/C(=C/C=C3C[C@@H](O)C(=CCO)[C@H](O)C3)CCC[C@]12C |  |  | fold change (FC) [6]: 130 and 46
C[C@H](CCCC(C)(C)O)[C@H]1CC[C@H]2/C(=C/C=C3/C[C@@H](O)[C@@](C)(O)[C@H](OCCCO)C3)CCC[C@]12C |  | inactive | 
C[C@H](CCCC(C)(C)O)[C@H]1CC[C@H]2/C(=C/C=C3/C[C@@H](O)[C@@](C)(O)[C@H](OCCCCO)C3)CCC[C@]12C |  | inactive | 

Source: ChEMBL document CHEMBL2424653, “Crystal structures of hereditary vitamin D-resistant rickets-associated vitamin D receptor mutants R270L and W282R bound to 1,25-dihydroxyvitamin D3 and synthetic ligands” (J Med Chem, 2013)
